Test results: publication PMC10836733 (Science Advances, 2024)
Changes are numbered by the printed parent chain. Numbered stars: 1 amine (or outer) side, 2 acyl side, 3 side chain; on linkers, the order of the positions; unused ones are H or OH. Bridge positions count the residues as written; N and C are the ends. Square brackets hold non-standard residues; d marks the D form. Peptide text beside a SMILES is read from it. X1 = CC(=O)NC(C(=O)OC(C(C)C)C(N[*:1])C(=O)[*:2])C(O)C(C)C; PhLac = O=C(O)[CH](O)Cc1ccccc1; NMeT = CN[CH](C(=O)O)[CH](C)O; NMeA = CN[CH](C)C(=O)O; NMeDha = C=C(NC)C(=O)O

How the values were obtained:
mouse GPR39 = biological target: T1, mouse GPR39 (Mus musculus, UniProt Q5U431); assay: FLIPR Ca2+ assay in HEK293T cells stably expressing mouse GPR39; type: cell-based; conditions: for GPR39 activation, presence or absence of 4 μM Zn2+: with or without 4 μM Zn2+
T1 sequence (Q5U431 1-456): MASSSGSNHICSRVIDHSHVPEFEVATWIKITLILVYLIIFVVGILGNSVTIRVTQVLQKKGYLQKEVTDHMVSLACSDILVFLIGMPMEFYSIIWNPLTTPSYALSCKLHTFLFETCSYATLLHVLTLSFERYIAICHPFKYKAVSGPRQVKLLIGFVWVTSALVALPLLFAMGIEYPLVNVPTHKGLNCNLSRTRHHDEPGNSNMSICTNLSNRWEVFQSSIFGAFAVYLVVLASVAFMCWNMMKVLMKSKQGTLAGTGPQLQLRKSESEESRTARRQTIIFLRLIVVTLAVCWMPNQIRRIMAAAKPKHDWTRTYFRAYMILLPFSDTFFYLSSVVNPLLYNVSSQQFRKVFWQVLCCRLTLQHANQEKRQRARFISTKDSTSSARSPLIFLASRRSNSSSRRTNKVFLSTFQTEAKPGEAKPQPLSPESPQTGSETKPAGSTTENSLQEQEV

[1] = tested on: zebrafish (Danio rerio) GPR39 (zfGPR39); assay: FLIPR Ca2+ assay, HEK293T cells expressing zebrafish GPR39; type: cell-based
How it was run: (§1)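 HEK293T cells expressing mouse GPR39 H17A/H19A mutant or zebrafish GPR39, Fluo-8-loaded, read by FLIPR at room temperature (addition at 30 s, 150 s recording). Where Zn2+ used, cells preincubated with 4 μM Zn2+ in recording buffer for 5 min and it was kept with all compound concentrations. Responses normalized to 200 μM LCAS; n = 3 or 4.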

GPR39 [2] = conditions: cited from earlier work
[3] = tested on: mock-transfected HEK293T cells; assay: Ca2+ response of mock-transfected HEK293T cells; type: cell-based, human; conditions: 200 μM
How it was run: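 Sham-transfected HEK293T cells loaded with Fluo-8 AM (2 μg/ml) in recording buffer for 25 min at room temperature, then 5 min in recording buffer. FLIPR read at room temperature every 1 s; 200 μM test compound or Zn2+ dispensed at 30 s, followed by 150 s recording.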

GHSR = GHSR (Homo sapiens, UniProt Q92847); assay: FLIPR Ca2+ assay, GHSR expressed in HEK293T-Gα15-GCaMP6s cells; type: cell-based; conditions: for GHSR activation: 200 μM BAs; for Maximal efficacy at GHSR: normalized to 1 μM ghrelin
Chain of GHSR (Q92847 whole entry): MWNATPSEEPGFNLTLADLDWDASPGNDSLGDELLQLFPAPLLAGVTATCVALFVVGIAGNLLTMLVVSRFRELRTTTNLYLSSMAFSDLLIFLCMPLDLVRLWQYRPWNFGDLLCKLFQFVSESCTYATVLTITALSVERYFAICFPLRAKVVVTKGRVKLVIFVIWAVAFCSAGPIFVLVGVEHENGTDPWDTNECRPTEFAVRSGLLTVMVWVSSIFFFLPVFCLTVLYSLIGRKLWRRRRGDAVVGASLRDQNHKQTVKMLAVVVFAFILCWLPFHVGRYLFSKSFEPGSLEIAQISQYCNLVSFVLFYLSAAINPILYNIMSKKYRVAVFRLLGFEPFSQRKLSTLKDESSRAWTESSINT

GPBAR1 = biological target: T2, GPBAR1 (Homo sapiens, UniProt Q8TDU6); assay: CRE luciferase reporter assay; type: cell-based
T2 sequence (Q8TDU6 1-330): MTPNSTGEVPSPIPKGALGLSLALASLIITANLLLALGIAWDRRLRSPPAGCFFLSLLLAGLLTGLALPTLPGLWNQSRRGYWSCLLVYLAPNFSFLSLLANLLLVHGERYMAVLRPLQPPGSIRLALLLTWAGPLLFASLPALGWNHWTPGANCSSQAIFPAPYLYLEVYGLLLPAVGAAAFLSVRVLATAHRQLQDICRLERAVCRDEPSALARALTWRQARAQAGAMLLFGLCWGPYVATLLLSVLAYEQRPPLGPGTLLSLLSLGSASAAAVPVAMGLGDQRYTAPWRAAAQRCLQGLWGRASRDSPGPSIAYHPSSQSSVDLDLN

pancreatic acinar cells [4] = assay: Ca2+ imaging in freshly isolated pancreatic acinar cells; type: cell-based, mouse
GPR39 [5] = biological target: T3, GPR39 (Homo sapiens, UniProt O43194); type: cell-based; conditions: 200 μM
T3 sequence (O43194 1-453): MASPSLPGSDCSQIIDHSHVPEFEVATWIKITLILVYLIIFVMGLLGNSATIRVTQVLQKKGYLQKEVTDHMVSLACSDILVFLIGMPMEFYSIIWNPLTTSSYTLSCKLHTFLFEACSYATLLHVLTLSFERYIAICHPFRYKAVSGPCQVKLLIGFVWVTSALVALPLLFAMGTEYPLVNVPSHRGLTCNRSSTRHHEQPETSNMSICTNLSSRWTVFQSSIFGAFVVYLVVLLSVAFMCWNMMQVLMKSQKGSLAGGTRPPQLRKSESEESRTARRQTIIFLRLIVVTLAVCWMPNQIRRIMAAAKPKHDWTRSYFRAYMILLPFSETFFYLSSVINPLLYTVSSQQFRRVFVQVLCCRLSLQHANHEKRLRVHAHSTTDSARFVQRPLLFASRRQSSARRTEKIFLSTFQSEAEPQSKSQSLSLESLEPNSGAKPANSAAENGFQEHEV
How it was run: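 HEK293T cells stably expressing Gα15 and GCaMP6s, on poly-D-lysine-coated plates, transiently transfected with human GPCR cDNAs. Test compound added by pipette at 200 μM; intracellular Ca2+ imaged by confocal microscopy.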

H17A/H19A mutant GPR39 = biological target: T4, H17A/H19A mutant GPR39 (Mus musculus, UniProt Q5U431, H17A/H19A); assay: FLIPR Ca2+ assay, HEK293T cells expressing GPR39 H17A/H19A mutant; type: cell-based
T4 sequence (Q5U431 1-456 H17A/H19A): T1 sequence (Q5U431 1-456) with H17A, H19A
How it was run: as §1

G. Gallus GPR39 = assay: FLIPR Ca2+ assay, HEK293T cells expressing chicken GPR39; type: cell-based, chicken (Gallus Gallus)
G. japonicus GPR39 = assay: FLIPR Ca2+ assay, HEK293T cells expressing gecko GPR39; type: cell-based, gecko (Gekko japonicus)
X. laevis GPR39 = assay: FLIPR Ca2+ assay, HEK293T cells expressing frog GPR39; type: cell-based, frog (Xenopus laevis)
pancreatic acinar cells [6] = assay: Amylase release from isolated pancreatic acini; type: cell-based, mouse; conditions: 500 μM LCAS, 500 μM TLCAS, 1 nM caerulein
How it was run: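 Mouse acini (WT, Gpr39−/−, Gpbar1−/−) isolated and held as for the LDH assay, then exposed to test compound at 37°C for 30 min. Amylase activity measured in supernatant. Vehicle leakage subtracted as basal; net release expressed as % of total activity (0.5% Triton X-100 lysate). One-way ANOVA with Tukey posttest versus WT.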

pancreatic acinar cells [7] = assay: Acinar cell injury: PI uptake, LDH leakage, blebbing; type: cell-based, mouse; conditions: 4 hours
How it was run: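 Mouse acini (WT, Gpr39−/−, Gpbar1−/−) digested with 1 mg/ml collagenase IV, collected on 150-μm nylon cloth, and suspended in Hepes-buffered DMEM/F12 with 1 mg/ml BSA. Exposed to test compound at 37°C for 4 h. LDH in supernatant measured by kit, expressed as % of total LDH (0.5% Triton X-100 lysate). PI uptake: acini resuspended in 2 μg/ml PI, fluorescence ex 536/em 617 nm, normalized to vehicle.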

[8] = WT mice, LCAS 500 μM, TLCAS 500 μM, caerulein 100 nM

## 5b-cholestanpentol
Mouse GPR39
  GPR39 activation, presence or absence of 4 μM Zn2+: robustly activated
[1]
  zfGPR39 activation: minimal effects

## CCCCCC1OC1C/C=C\C/C=C\C/C=C\CCCC(=O)O (racemic) [14(15)-EET, (±)14(15)-epoxy-5Z,8Z,11Z-eicosatrienoic acid]
GPR39 [2]
  GPR39 blockade (report): blocked

## CCCCC[C@H](O)/C=C/C=C\C/C=C\C/C=C\CCCC(=O)O [15(S)-HETE, 15S-hydroxy-5Z,8Z,11Z,13E-eicosatetraenoic acid]
GPR39 [2]
  GPR39 activation (report): GPR39 activation

## C[C@H](CCC(=O)O)[C@H]1CC[C@H]2[C@@H]3[C@H](O)C[C@@H]4C[C@H](O)CC[C@]4(C)[C@H]3CC[C@]12C [CDCA, chenodeoxycholic acid]
[3]
  Ca2+ elevation in mock-transfected cells: nonspecific Ca^2+ elevations
GHSR
  GHSR activation: activated
  Maximal efficacy at GHSR: comparable to ghrelin

## C[C@H](CCC(=O)O)[C@H]1CC[C@H]2[C@@H]3CC[C@@H]4C[C@H](O)CC[C@]4(C)[C@H]3C[C@H](O)[C@]12C [DCA, deoxycholic acid]
GPBAR1
  GPBAR1 activation: potent agonists
[3]
  Ca2+ elevation in mock-transfected cells: nonspecific Ca^2+ elevations
GHSR; 10 μM BA
  Effect on GHSR activation by ghrelin: did not potentiate or attenuate
GHSR
  GHSR activation: activated
  Maximal efficacy at GHSR: comparable to ghrelin

## CC[C@H]1[C@@H](O)[C@@H]2[C@H](C[C@H](O)[C@]3(C)[C@@H]([C@H](C)C[C@H](C)C(=O)O)CC[C@@H]23)[C@@]2(C)CC[C@@H](O)C[C@@H]12 [INT-777]
Pancreatic acinar cells [4]
  Ca2+ elevation in acinar cells by GPBAR1 ligands and agonist: not observed

## COc1ccc(Cn2c(CCc3ccccc3)nnc2[C@@H](Cc2c[nH]c3ccccc23)NC(=O)CN)cc1 [JMV-2959, JMV2959]
GHSR; 10 μM JMV2959, LCA 200 μM
  Effect on Ca2+ mobilization induced by LCA in GHSR-expressing cells: moderately but not fully inhibited

## C[C@H](CCC(=O)O)[C@H]1CC[C@H]2[C@@H]3CC[C@@H]4C[C@H](O)CC[C@]4(C)[C@H]3CC[C@]12C [LCA, lithocholic acid]
Mouse GPR39; 4 μM BA
  Enhancement of GPR39 activation by Zn2+: enhanced
GHSR; 1 μM LCA
  Effect on GHSR activation by ghrelin: no effect
GHSR; 10 μM BA
  Effect on GHSR activation by ghrelin: attenuated the effect of ghrelin
GHSR
  GHSR activation: activated
  Maximal efficacy at GHSR: lower efficacy
GHSR; compared with UDCA, DCA, and CDCA
  Sensitivity at GHSR: relatively higher sensitivity

## C[C@H](CCC(=O)O)[C@H]1CC[C@H]2[C@@H]3[C@@H](O)C[C@@H]4C[C@H](O)CC[C@]4(C)[C@H]3CC[C@]12C [UDCA, ursodeoxycholic acid]
GHSR; 10 μM BA
  Effect on GHSR activation by ghrelin: did not potentiate or attenuate
GHSR
  GHSR activation: activated
  Maximal efficacy at GHSR: comparable to ghrelin

## C=C1C(=O)NC(C)C(=O)N(C)C(C)C(=O)NC(C(OC(=O)C(NC(C)=O)C(O)C(C)C)C(C)C)C(=O)N(C)C(C(C)OC)C(=O)OC(C)C(NC(C)=O)C(=O)OC(Cc2ccccc2)C(=O)N1C (stereo not drawn) [YM254890] (Ac-T[PhLac][NMeDha]A[NMeA][X1][NMeT](Me); ester 1-C; configuration not given here)
Pancreatic acinar cells [4]; 10 μM YM254890 for 10 min, 500 μM TLCAS
  Effect on Ca2+ elevation induced by TLCAS in acinar cells: eliminated

## [Zn+2] [Zn^2+]
Mouse GPR39
  Zn2+ concentration that notably shifts GPR39 activation by LCAS: above 1 μM
Mouse GPR39; 4 μM Zn2+, leftward shift of the dose-response curve
  Effect of Zn2+ on GPR39-mediated calcium response to TLCAS: potentiated
GPR39 [5]
  Ca2+ response of GPR39-transfected HEK293T cells: exhibited Ca^2+ responses
[3]
  Ca2+ response of mock-transfected HEK293T cells: responded to neither
H17A/H19A mutant GPR39
  Effect of H17A/H19A mutations on Zn2+-induced Ca2+ elevation: abolished
[1]
  zfGPR39 activation: little response
G. Gallus GPR39
  Response of chicken GPR39: strong dose-dependent responses
G. japonicus GPR39
  Response of gecko GPR39: strong dose-dependent responses
X. laevis GPR39
  Response of frog GPR39: strong dose-dependent responses

## CC(C)CCC[C@@H](C)[C@H]1CC[C@H]2[C@@H]3CC=C4C[C@@H](OS(=O)(=O)O)CC[C@]4(C)[C@H]3CC[C@]12C [cholesterol-S, cholesterol 3-sulfate]
Mouse GPR39
  GPR39 activation, presence or absence of 4 μM Zn2+: could not activate GPR39

## CC(C)CCC[C@@H](C)[C@H]1CC[C@H]2[C@@H]3CC=C4C[C@@H](O)CC[C@]4(C)[C@H]3CC[C@]12C [cholesterol]
Mouse GPR39
  GPR39 activation, presence or absence of 4 μM Zn2+: could not activate GPR39

## Caerulein
Pancreatic acinar cells [6]
  Effect of deleting Gpbar1 on induced amylase discharge: did not alter
Pancreatic acinar cells [7]; Gpr39 knockout
  Effect of Gpr39 knockout on induced PI uptake and LDH leakage: did not affect
Pancreatic acinar cells [7]; [8]
  LDH release from isolated acinar cells: increased LDH release
  PI uptake into isolated acinar cells: increased PI uptake
